# From article PMC5089614 (British Journal of Clinical Pharmacology, 2016)
# Like-named read-outs stand apart in the source and are kept apart here.
# Columns and labels:
# plasma proteins = assay type: in vitro ADME, human
# Outline: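 Each patient's predose plasma was spiked with test compound at 70 or 280 ng ml−1 and run in triplicate by rapid equilibrium dialysis. Dialysis was 3 h at 37 °C against isotonic sodium phosphate buffer (120 mM, pH 7.5) across an 8000-Da cut-off membrane. Donor plasma and receiver buffer were each mixed 50:50 with the opposite matrix and quantified by LC/MS/MS.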
# [1] = Single-dose plasma pharmacokinetics of oral ixazomib by hepatic function group; assay type: in vivo, human; details: for AUC(0-t) / Tmax: human, plasma; for AUC(0-t): oral; for Tmax: po; for Dose-normalized AUC 0–last (total) / Unbound AUC 0-last / Unbound dose-normalized AUC 0–last / C max (total) / Dose-normalized C max (total) / Unbound C max / Unbound dose-normalized C max: geometric mean (%CV)
# Outline: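 Solid tumour patients took a single oral dose on day 1. Moderate impairment was total bilirubin >1.5–3 × ULN and severe >3 × ULN. Plasma was sampled predose and 0.5–336 h post-dose and assayed by validated reverse-phase LC/MS/MS. Parameters were noncompartmental. Dose-normalized values were log-transformed, with ratios and 90% CI versus normal from a mixed-effects ANOVA, group fixed.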
# [2] = cited from earlier work
# [3] = moderate impairment vs. normal function
# [4] = moderate impairment, 2.3 mg, n = 10
# [5] = moderate impairment, 2.3 mg, n = 13
# [6] = moderate/severe hepatic impairment combined
# [7] = moderate/severe impairment combined vs. normal function
# [8] = severe impairment vs. normal function
# [9] = severe impairment, 1.5 mg, n = 11
# [10] = severe impairment, 1.5 mg, n = 18
compound,measurement,setting,value
CC(C)C[C@H](NC(=O)CNC(=O)c1cc(Cl)ccc1Cl)B(O)O [ixazomib],bound fraction (mean ± SD),plasma proteins; moderate hepatic impairment group,99.1 ± 0.37%
same,bound fraction (mean ± SD),plasma proteins; normal hepatic function group,99.2 ± 0.34%
same,bound fraction (mean ± SD),plasma proteins; severe hepatic impairment group,99.0 ± 0.45%
same,AUC(0-t),[1]; 1.5 mg,489 ng·h/mL
same,AUC(0-t),[1]; 2.3 mg,846 ng·h/mL
same,AUC(0-t),[1]; 4 mg,1160 ng·h/mL
same,Tmax,[1],0.95 to 1.5 h
same,Tmax,[1]; 1.5 mg,1.21 h
same,Tmax,[1]; 2.3 mg,1.5 h
same,Tmax,[1]; 4 mg,0.95 h
same,"unbound dose-normalized C max, percent higher than normal hepatic function",[1]; moderate hepatic impairment,27%
same,"Geometric least squares mean ratio (90% CI), total dose-normalized AUC 0–last",[1]; [3],"1.27 (0.77, 2.11)"
same,"Geometric least squares mean ratio (90% CI), total dose-normalized C max",[1]; [3],"1.21 (0.74, 2.00)"
same,"Geometric least squares mean ratio (90% CI), unbound dose-normalized AUC 0–last",[1]; [3],"1.32 (0.70, 2.50)"
same,"Geometric least squares mean ratio (90% CI), unbound dose-normalized C max",[1]; [3],"1.27 (0.74, 2.18)"
same,Dose-normalized AUC 0–last (total),[1]; [4],368 (49) h·ng ml^−1 mg^−1
same,Unbound AUC 0-last,[1]; [4],7.33 (61) h·ng ml^−1
same,Unbound dose-normalized AUC 0–last,[1]; [4],3.19 (61) h·ng ml^−1 mg^−1
same,C max (total),[1]; [5],42.5 (63) ng ml^−1
same,Dose-normalized C max (total),[1]; [5],18.5 (63) ng ml^−1 mg^−1
same,Unbound C max,[1]; [5],0.372 (80) ng ml^−1
same,Unbound dose-normalized C max,[1]; [5],0.162 (80) ng ml^−1 mg^−1
same,"total dose-normalized C max, percent higher than normal hepatic function",[1]; [6],17%
same,"unbound dose-normalized C max, percent higher than normal hepatic function",[1]; [6],24%
same,"Geometric least squares mean ratio (90% CI), total dose-normalized AUC 0–last",[1]; [7],"1.20 (0.79, 1.82)"
same,"Geometric least squares mean ratio (90% CI), total dose-normalized C max",[1]; [7],"1.17 (0.77, 1.78)"
same,"Geometric least squares mean ratio (90% CI), unbound dose-normalized AUC 0–last",[1]; [7],"1.27 (0.75, 2.16)"
same,"Geometric least squares mean ratio (90% CI), unbound dose-normalized C max",[1]; [7],"1.24 (0.79, 1.95)"
same,C max (total),"[1]; normal function, 4 mg, n = 12",61.0 (54) ng ml^−1
same,Dose-normalized AUC 0–last (total),"[1]; normal function, 4 mg, n = 12",289 (41) h·ng ml^−1 mg^−1
same,Dose-normalized C max (total),"[1]; normal function, 4 mg, n = 12",15.3 (54) ng ml^−1 mg^−1
same,Unbound AUC 0-last,"[1]; normal function, 4 mg, n = 12",9.65 (50) h·ng ml^−1
same,Unbound C max,"[1]; normal function, 4 mg, n = 12",0.509 (47) ng ml^−1
same,Unbound dose-normalized AUC 0–last,"[1]; normal function, 4 mg, n = 12",2.41 (50) h·ng ml^−1 mg^−1
same,Unbound dose-normalized C max,"[1]; normal function, 4 mg, n = 12",0.127 (47) ng ml^−1 mg^−1
same,"unbound dose-normalized AUC0–last, percent higher than normal hepatic function",[1]; severe hepatic impairment,23%
same,"unbound dose-normalized C max, percent higher than normal hepatic function",[1]; severe hepatic impairment,21%
same,"Geometric least squares mean ratio (90% CI), total dose-normalized AUC 0–last",[1]; [8],"1.13 (0.69, 1.84)"
same,"Geometric least squares mean ratio (90% CI), total dose-normalized C max",[1]; [8],"1.14 (0.72, 1.82)"
same,"Geometric least squares mean ratio (90% CI), unbound dose-normalized AUC 0–last",[1]; [8],"1.23 (0.66, 2.29)"
same,"Geometric least squares mean ratio (90% CI), unbound dose-normalized C max",[1]; [8],"1.21 (0.74, 2.01)"
same,Unbound AUC 0-last,[1]; [9],4.44 (63) h·ng ml^−1
same,Unbound dose-normalized AUC 0–last,[1]; [9],2.96 (63) h·ng ml^−1 mg^−1
same,C max (total),[1]; [10],26.1 (70) ng ml^−1
same,Dose-normalized C max (total),[1]; [10],17.4 (70) ng ml^−1 mg^−1
same,Unbound C max,[1]; [10],0.232 (84) ng ml^−1
same,Unbound dose-normalized C max,[1]; [10],0.154 (84) ng ml^−1 mg^−1
same,half-life,[2]; after oral dosing,96 to 220 h
same,renal clearance,[2],0 to 0.51 L/h
same,median time to reach peak concentration (T max),[2]; clinical studies,0.5 to 2.0 h
same,effect of mild hepatic impairment on PK,"[2]; population PK analysis, cancer patients, NCI ODWG criteria",no clinically relevant PK changes
same,effect of mild and moderate renal impairment on PK,"[2]; population PK analysis, creatinine clearance ≥30 ml min^−1",did not alter ixazomib PK
